From ChEMBL document CHEMBL1926554, “Diarylheptanoids from the seeds of Alpinia katsumadai as heat shock factor 1 inducers” (J Nat Prod, 2011)
Active and inactive are the calls of the source. No cut-off for these calls is given here.

What was measured:
NCI-H460 [1] = assay: Induction of HSP27 expression in human NCI-H460 cells at 1 uM after 24 hrs by Western blotting relative to control; assay type: functional
In short: (§1)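 NCI-H460 (human non-small-cell lung cancer) cells treated 24 h. Lysates run on SDS-PAGE, transferred to nitrocellulose, probed with antibodies to HSF1, HSP27 and HSP70, detected by ECL. Band signals normalized to β-actin and compared with untreated cells. Mean ± SD of three independent experiments done in triplicate, p < 0.05 versus untreated.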

NCI-H460 [2] = assay: Induction of HSF1 expression in human NCI-H460 cells at 1 uM after 24 hrs by Western blotting relative to control; assay type: functional; in short: as §1
NCI-H460 [3] = assay: Induction of HSP70 expression in human NCI-H460 cells at 1 uM after 24 hrs by Western blotting relative to control; assay type: functional; in short: as §1
NCI-H460 [4] = assay: Cytotoxicity against human NCI-H460 cells after overnight incubation by MTT assay; assay type: cell-based
In short: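 Human non-small-cell lung cancer NCI-H460 cells. Cytotoxicity read by MTT assay. IC50 taken as the concentration (μM) giving 50% inhibition of cell growth.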

Structure (SMILES) | Activity (NCI-H460 [1]) | Activity (NCI-H460 [2]) | Activity (NCI-H460 [3]) | IC50 (NCI-H460 [4]) | fold change (FC) (NCI-H460 [1]) | fold change (FC) (NCI-H460 [2]) | fold change (FC) (NCI-H460 [3])
Oc1ccc(CC[C@H](O)C[C@H](O)/C=C/c2ccccc2)cc1 | inactive | inactive | inactive |  |  |  | 
CC(=O)O[C@H]1C(=O)[C@@]2(C)[C@H]([C@H](OC(=O)c3ccccc3)[C@]3(O)C[C@H](OC(=O)[C@H](O)[C@@H](NC(=O)c4ccccc4)c4ccccc4)C(C)=C1C3(C)C)[C@]1(OC(C)=O)CO[C@@H]1C[C@@H]2O [PACLITAXEL] |  |  |  | 8 µM |  |  | 
COc1cc(O)c(C(/C=C/CC(O)CCc2ccc(O)cc2)c2ccc(O)cc2)c(O)c1C(=O)/C=C/c1ccccc1 (mixture of isomers) |  |  |  | 47.4 µM | 1.403 | 1.438 | 1.373
COc1cc(O)c(C(/C=C/CC(O)CCc2ccccc2)c2ccc(O)cc2)c(O)c1C(=O)/C=C/c1ccccc1 (mixture of isomers) |  |  |  | 39.8 µM | 1.25 | 1.19 | 1.313
CC1=C(O)C(=O)C=C2C1=CC=C1[C@@]2(C)CC[C@@]2(C)[C@@H]3C[C@](C)(C(=O)O)CC[C@]3(C)CC[C@]12C [CELASTROL] |  |  |  | 12.3 µM | 1.216 | 1.066 | 1.371
COc1cc(O)c(C(/C=C/CC(O)CCc2ccccc2)c2ccc(O)cc2)c(O)c1C(=O)/C=C/c1ccc(O)cc1 (mixture of isomers) |  |  |  | 45.7 µM | 1.27 | 1.316 | 1.229
O=C(/C=C/c1ccc(O)cc1)C[C@H](O)CCc1ccccc1 | inactive | inactive | inactive |  |  |  | 
